We go through one molecule from ChEMBL document CHEMBL4725371, “A Novel Redox Modulator Induces a GPX4-Mediated Cell Death That Is Dependent on Iron and Reactive Oxygen Species” (J Med Chem, 2020).

The test system of data set [1] is MIA PaCa-2. The data set can be described thus: Cytotoxicity against human MIA PaCa-2 cells measured after 72 hrs by MTT assay. The format is functional, cell-based. The conditions noted are these: MIA PaCa-2, 72 h. The method in brief: (§1)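 Cells were kept in RPMI 1640 with 10% FBS at 37 °C, 5% CO₂, under 35 passages. Cells were seeded, attached overnight and treated with compound or DMSO for 72 h. MTT was added at 0.3 mg/mL for 3 h, then dissolved in DMSO and read as absorbance at 570 nm. IC50 was fitted from the curve. Values are mean ± sd of three independent experiments.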
On the technique in general: Tetrazolium dyes change colour on reduction, which living cells bring about.

Another data set deals with PANC-1. The data set can be described thus: Cytotoxicity against human PANC-1 cells measured after 72 hrs by MTT assay. The class given is functional, cell-based. The following applies: PANC-1, 72 h. In short, it runs like this: as §1
For the next data set, the system named is BXPC-3. The data set can be described thus: Cytotoxicity against human BXPC-3 cells measured after 72 hrs by MTT assay. The format is functional, cell-based. The following applies: BXPC-3, 72 h. In short, it runs like this:
as §1

Data set [2] relates to MIA PaCa-2. The data set can be described thus: Induction of reactive oxygen species in human MIA PaCa-2 cells at 5 to 10 uM measured up to 4 hrs by CM-H2DCFDA dye based fluorescence assay. The format is functional, cell-based. The conditions noted are these: dose microM 5-10, time hrs <=4. In short, it runs like this: (§2)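 1.8 × 10⁴ cells per well were attached overnight, then loaded with 10 μM CM-H2DCFDA in HBSS for 40 min at 37 °C and washed. Compounds were added in HBSS. Fluorescence was read at Ex 483 / Em 530 nm. TBHP was the positive control. NAC at 3 mM was used where stated.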

The test system of data set [3] is MIA PaCa-2. Briefly: Induction of reactive oxygen species in human MIA PaCa-2 cells at 5 to 10 uM measured after 30 mins in presence of N-acetylcysteine by CM-H2DCFDA dye based fluorescence assay. The format is functional, cell-based. The following applies: dose microM 5-10, time 30.0 min. The method in brief: as §2
The test system of data set [4] is MIA PaCa-2. Briefly: Induction of ferroptosis in human MIA PaCa-2 cells assessed as increase in lipid peroxidation measured after 24 hrs by C11-BODIPY dye based fluorescence assay. The format is functional, cell-based. The method in brief:
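MIA PaCa-2 cells were treated for the set time, then given 10 μM C11-BODIPY for 30 min at 37 °C and washed. Fluorescence was read at 581/591 nm (reduced dye) and 488/510 nm (oxidized dye). The intensity ratio was compared by unpaired t-test.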

Data set [5] has as its system MIA PaCa-2. The data set can be described thus: Down regulation of PNPT1 expression in human MIA PaCa-2 cells at 3 times IC50 measured after 4 hrs by proteomics analysis. The format is functional, cell-based.
Data set [6] has as its system MIA PaCa-2. Briefly: Down regulation of LRPPRC expression in human MIA PaCa-2 cells at 3 times IC50 measured after 4 hrs by proteomics analysis. The class given is functional, cell-based.
Data set [7] has as its target T1, Phospholipid hydroperoxide glutathione peroxidase GPX4 (Homo sapiens) (UniProt P36969).
T1 sequence (whole entry): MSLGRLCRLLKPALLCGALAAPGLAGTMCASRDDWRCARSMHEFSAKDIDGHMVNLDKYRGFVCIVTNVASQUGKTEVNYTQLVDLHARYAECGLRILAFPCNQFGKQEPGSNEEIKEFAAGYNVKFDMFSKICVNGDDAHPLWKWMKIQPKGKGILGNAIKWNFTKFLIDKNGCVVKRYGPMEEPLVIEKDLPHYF
Briefly: Binding affinity to GPX4 in human PANC-1 cells assessed as protein destabilization by measuring reduction in melting temperature at 100 uM measured after 1 hr by thermal shift assay. The class given is cell-based.

The test system of data set [8] is MIA PaCa-2. The data set can be described thus: Cytotoxicity against human MIA PaCa-2 cells transfected with GPX4 siRNA measured after 72 hrs by MTT assay. The class given is functional, cell-based.
The nature of data set [9]: Half life in mouse liver microsomes at 10 uM in presence of NADPH by LC-MS/MS analysis. The format is ADME, Microsome. The following applies: microsomes, 10 µM. In short, it runs like this: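 Compound (10 μM working solution in 0.1 M phosphate buffer with 3.3 mM MgCl₂) was incubated with mouse liver microsomes and NADPH. Verapamil served as reference. Samples were taken at 0, 5, 10, 15, 30, 45 and 60 min and centrifuged at 3500 g. Supernatant was run by LC-MS/MS. t1/2 came from the slope of ln(peak area ratio) against time.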
In general terms: Microsomes from liver hold many membrane-bound enzymes, among them those of drug oxidation.

Data set [10] can be described thus: Half life in mouse plasma at 500 uM by LC-MS/MS analysis. The class given is ADME, cell-free. In short, it runs like this: (§3)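 Compound (500 μM DMSO stock) was added at 1 μL per 500 μL pooled plasma. Samples were taken at 0, 0.17, 0.5, 1, 2 and 4 h and centrifuged at 3500 g for 10 min. Supernatant was run by LC-MS/MS. t1/2 came from the slope of ln(compound/internal standard peak area) against time.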

A short description of data set [11]: Half life in human plasma at 500 uM by LC-MS/MS analysis. The format is ADME, cell-free. In short, it runs like this:
as §3

Data set [12] is described as follows: Plasma concentration in CD-1 mouse at 10 mg/kg, ip measured after 7 hrs by LC-MS/MS analysis. The class given is ADME, organism-based. The method in brief: (§4)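 CD-1 mice dosed IP at 10 mg/kg or PO at 20 mg/kg, n=2 per route. Blood taken with heparinized pipettes at 0.5, 2, 4 and 7 h and spun at 15,000 rpm for 10 min. Plasma stored at −80 °C, then measured by LC-MS/MS.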

Data set [13] in a line: Plasma concentration in CD-1 mouse at 20 mg/kg, po measured after 7 hrs by LC-MS/MS analysis. The format is ADME, organism-based. The method in brief:
as §4

Data set [14] in a line: Drug level in CD-1 mouse colon at 20 mg/kg, po measured after 1 hr by LC-MS/MS analysis. The format is ADME, organism-based. The following applies: in vivo. The method in brief: (§5)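 Mice received 20 mg/kg PO or 10 mg/kg IV. Organs were collected after 1 h and homogenised in five-fold dissociation solvent. Homogenate was mixed with acetonitrile and internal standard and centrifuged at 3500 g for 10 min. Supernatant was analysed by LC-MS.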

Data set [15] can be described thus: Drug level in CD-1 mouse colon at 10 mg/kg, iv measured after 1 hr by LC-MS/MS analysis. The class given is ADME, organism-based. The following applies: in vivo. In short, it runs like this: as §5
Data set [16] in a line: Drug metabolism in CD-1 mouse plasma assessed as hydroxylation at 20 mg/kg, po measured after 15 mins by LC-MS/MS analysis. The format is ADME, organism-based. The following applies: in vivo, 0.25 h.
Data set [17] in a line: Drug metabolism in CD-1 mouse plasma assessed as hydroxylation at 10 mg/kg, iv measured after 15 mins by LC-MS/MS analysis. The class given is ADME, organism-based. The conditions noted are these: in vivo, 0.25 h.
A further data set deals with CT26. Briefly: Antitumor activity against mouse CT26 cells implanted in Balb/c mouse assessed as tumor shrinkage at 10 mg/kg, iv administered three times weekly for 17 days measured 4 hrs post-last dose. The class given is functional, organism-based. The conditions noted are these: time 17.0 day. The method in brief:
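Female Balb/c mice aged 5–6 weeks, implanted subcutaneously in right flank with 1 × 10⁶ CT-26 cells in DPBS. Dosing began 7 days later with randomisation (n = 5/group, mean tumour 97–117 mm³). IV dosing was 3 times weekly and IP dosing was given. Vehicle control given daily IP. Mice were euthanised four hours post-dose after 17 days of dosing.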

Activity calls are given as the source filed them. No cut-off for these calls is given here.

In general, IC50 refers to the concentration needed to halve the response being measured. Usually half-life stands for how long it takes for the measured level to halve. High values mean slow decline, low ones rapid decline. `CC1=C(Nc2ccc(N3CCN(C)CC3)cc2)C(=O)c2cncnc2C1=O`: the results for the IC50 in the data set on MIA PaCa-2 [1], in the data set with PANC-1 and in the data set on BXPC-3 were 3.63 µM, 380 nM and 870 nM, respectively. The outcome in the data set on MIA PaCa-2 [2], with MIA PaCa-2 [5], in the data set with MIA PaCa-2 [6] and in the data set with CT26 was Active. Further, the outcome in the data set on MIA PaCa-2 [3] and in the data set with MIA PaCa-2 [8] was inactive. The Activity entry (in the data set on MIA PaCa-2 [4]; in [7]) was “Dose-dependent effect” in each case. For the same molecule, in data set [9], the t1/2 was 44.6 min. The half-life at 500 µM in [10] and in data set [11] was above 120 min each time. Also, the concentration at 7 h came out at 6.7 ng/mL in data set [12] and 3.4 ng/mL in data set [13]. Moreover, the Drug uptake in data set [14] and in data set [15] was 0.3 mg/kg in each case. Moreover, the Drug metabolism result in [16] and in [17] was “Metabolite_Detected” throughout.
